How the values were obtained:
MAGL [1] = experiment: In vivo competitive ABPP of brain proteomes from treated mice; design: species or system mouse
How it was run: (§1)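 C57Bl/6J mice received test compound by oral gavage in PEG300 (1.0–40 mg•kg-1). At 4 h they were anesthetized with isoflurane, killed by cervical dislocation, and tissues were flash-frozen. Brain membrane proteomes were labeled with FP-Rh for 30 min at room temperature, quenched in reducing SDS loading buffer, separated on 10% SDS-PAGE and scanned for in-gel fluorescence.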

[2] = tested on: other brain serine hydrolases; experiment: In vitro competitive ABPP with FP-Rh, off-target profile; assay type: biochemical, mouse
How it was run: (§2)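 Mouse brain membrane proteome (1.0 mg/mL) was preincubated with DMSO or test compound (1–100,000 nM) for 30 min at 37 °C. FP-Rh (50 μM stock in DMSO) was added for another 30 min at room temperature, and reactions were quenched with SDS loading buffer. After SDS-PAGE, MAGL, ABHD6 and FAAH activities were quantified from in-gel fluorescent band intensities, from which IC50 values were calculated.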

ABHD6 [3] = target: T1, ABHD6 (Mus musculus, UniProt Q8R2Y0); experiment: In vivo competitive ABPP of brain proteomes from treated mice; details: 40 mg•kg^-1 p.o., 4 h
T1 sequence (Q8R2Y0 1-336): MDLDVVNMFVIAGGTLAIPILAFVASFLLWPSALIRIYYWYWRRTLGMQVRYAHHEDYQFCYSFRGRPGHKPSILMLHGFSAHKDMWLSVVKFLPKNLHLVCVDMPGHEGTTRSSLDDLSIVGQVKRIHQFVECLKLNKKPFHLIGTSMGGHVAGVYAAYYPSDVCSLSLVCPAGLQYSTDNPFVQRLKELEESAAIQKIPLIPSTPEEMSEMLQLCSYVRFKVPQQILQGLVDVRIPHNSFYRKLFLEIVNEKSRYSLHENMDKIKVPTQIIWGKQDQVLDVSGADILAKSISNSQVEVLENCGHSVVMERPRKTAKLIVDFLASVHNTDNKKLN
How it was run: as §1

[4] = tested on: brain lipid levels (2-AG, AA, AEA); experiment: Brain lipid levels in treated mice; assay type: in vivo, mouse; details: JW651-treated mice, p.o., 4 h
How it was run: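 C57Bl/6J mice were dosed by oral gavage in PEG300 (1.0–40 mg•kg-1). After 4 h they were anesthetized with isoflurane and killed by cervical dislocation. Brains were harvested and flash-frozen in liquid N2. Lipids were measured by LC/MS against commercial standards.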

ABHD6 [5] = target: T1, ABHD6; experiment: In vitro competitive ABPP with FP-Rh in mouse brain proteome; assay type: biochemical; details: for relative ABHD6 inhibitory potency: JW842 vs JW843, JW651 vs JW814, MJN110 vs all carbamates
How it was run: as §2

MAGL [6] = target: T2, MAGL (Mus musculus, UniProt O35678); experiment: as above; assay type: biochemical; details: JW842 vs JW843, JW651 vs JW814; MJN110 vs all carbamates
T2 sequence (O35678 1-303): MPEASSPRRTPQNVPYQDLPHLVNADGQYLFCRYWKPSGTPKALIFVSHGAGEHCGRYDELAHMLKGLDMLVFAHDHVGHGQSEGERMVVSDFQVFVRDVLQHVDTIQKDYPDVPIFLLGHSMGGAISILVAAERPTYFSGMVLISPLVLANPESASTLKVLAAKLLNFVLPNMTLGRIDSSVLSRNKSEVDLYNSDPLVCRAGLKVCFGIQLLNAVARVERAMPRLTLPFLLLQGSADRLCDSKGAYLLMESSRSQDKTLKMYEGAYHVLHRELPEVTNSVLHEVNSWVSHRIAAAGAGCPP
How it was run: as §2

FAAH [7] = target: T3, FAAH (Mus musculus, UniProt O08914); experiment: In vivo competitive ABPP of brain proteomes from treated mice; details: oral, 4 h
T3 sequence (O08914 1-579): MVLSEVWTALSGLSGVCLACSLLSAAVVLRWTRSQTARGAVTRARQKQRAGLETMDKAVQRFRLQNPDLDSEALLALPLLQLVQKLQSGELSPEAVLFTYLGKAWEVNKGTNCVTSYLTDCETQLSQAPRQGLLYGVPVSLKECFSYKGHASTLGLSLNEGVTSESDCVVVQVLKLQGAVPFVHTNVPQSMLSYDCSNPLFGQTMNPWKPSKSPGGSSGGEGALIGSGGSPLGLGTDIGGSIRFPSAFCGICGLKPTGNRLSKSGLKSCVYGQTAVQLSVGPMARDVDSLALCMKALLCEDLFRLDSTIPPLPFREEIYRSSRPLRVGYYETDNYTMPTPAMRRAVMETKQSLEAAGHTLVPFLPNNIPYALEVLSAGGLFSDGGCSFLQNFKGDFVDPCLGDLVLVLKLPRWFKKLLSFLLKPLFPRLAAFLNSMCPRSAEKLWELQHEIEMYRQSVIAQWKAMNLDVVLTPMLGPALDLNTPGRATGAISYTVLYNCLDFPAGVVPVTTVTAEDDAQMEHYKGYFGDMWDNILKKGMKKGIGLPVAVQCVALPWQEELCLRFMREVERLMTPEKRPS
How it was run: as §1

FAAH [8] = target: T3, FAAH; experiment: In vitro competitive ABPP with FP-Rh in mouse brain proteome; assay type: biochemical; details: 30 min, 37 °C
How it was run: as §2

FAAH [9] = target: T3, FAAH; experiment: In vitro CC-ABPP of mouse brain proteomes; assay type: biochemical
How it was run: (§3)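 Brain membrane proteome from naïve mice (1.0 mg/mL) was treated with varying concentrations of alkyne carbamate probe for 30 min at 37 °C. A premixed click mixture was added immediately: CuSO4 (50 mM stock), TBTA (1.7 mM stock), freshly prepared TCEP (50 mM stock) and Rh-N3 (1.25 mM stock). Reactions ran 1 h at room temperature, were diluted with SDS loading buffer, and were read by SDS-PAGE in-gel fluorescence.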

carboxylesterases (CESs) = experiment: In vivo CC-ABPP of liver proteomes; design: species or system mouse; details: oral, 1-40 mg•kg^–1, 4 h
How it was run: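 Mice received oral alkyne carbamate probe in PEG300 (1–40 mg•kg-1) for 4 h before livers were harvested and flash-frozen. Liver membrane proteome, with the soluble fraction removed, was diluted to 1.0 mg/mL. It was clicked to Rh-N3 with premixed CuSO4, TBTA and fresh TCEP for 1 h at room temperature, then diluted in SDS loading buffer and resolved by SDS-PAGE for in-gel fluorescence.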

mouse brain proteome [10] = experiment: In vitro CC-ABPP, background proteome reactivity; assay type: biochemical
How it was run: as §3

MAGL [11] = target: T2, MAGL; experiment: In vivo competitive ABPP of liver proteomes; details: oral, 1-40 mg•kg^–1, 4 h
How it was run: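 Mice were gavaged orally with test compound in PEG300 (1.0–40 mg•kg-1). After 4 h, animals were killed under isoflurane and livers flash-frozen. Liver membrane proteomes were labeled with FP-Rh for 30 min at room temperature, quenched with reducing SDS loading buffer, resolved on 10% SDS-PAGE and read by in-gel fluorescence scanning.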

MAGL [12] = experiment: In vitro click chemistry; assay type: biochemical, mouse; details: CC-ABPP with Rh-N3, 30 min, 37 °C
How it was run: as §3

brain serine hydrolases = experiment: In vivo competitive ABPP of brain proteomes, off-target profile; design: species or system mouse; details: oral, 1-40 mg•kg^–1, 4 h
How it was run: as §1

mouse brain proteome [13] = experiment: In vivo CC-ABPP of brain proteomes, off-target labeling; details: entire tested dose range 1-40 mg•kg^–1 p.o.

O=C(OC(C(F)(F)F)C(F)(F)F)N1CCN(C(c2ccc(Cl)cc2)c2ccc(Cl)cc2)CC1 [JW651]
lowest dose giving near complete / complete inhibition of MAGL in brain (MAGL [1]; C57Bl/6J mice, oral gavage 1.0 to 40 mg•kg^-1, 4 h): 5 mg/kg | cross-reactivity with other brain serine hydrolases off-targets ([2]; up to 10 μM): did not exhibit cross-reactivity | detectable off-targets ([2]; up to 100 μM JW651, membrane fraction of mouse brain proteome): ABHD6 being the only detectable off-target | inhibition of ABHD6 in brain (ABHD6 [3]): partial inhibition | brain levels of N-arachidonoylethanolamide (AEA) [4]: unaffected | brain levels of arachidonic acid (AA) [4]: concomitant reductions | elevation of brain levels of 2-AG [4]: 10 fold | blockade of ABHD6 (ABHD6 [5]; at 10 μM): partial blockade

O=C(Oc1ccc([N+](=O)[O-])cc1)N1CCN(C(c2ccc(Cl)cc2)c2ccc(Cl)cc2)CC1 [JW842]
relative MAGL inhibitory potency (MAGL [6]): much greater potency | relative ABHD6 inhibitory potency (ABHD6 [5]): much greater potency

C#Cc1ccc(C(c2ccc(Cl)cc2)N2CCN(C(=O)Oc3ccc([N+](=O)[O-])cc3)CC2)cc1 (stereo not shown) [JW842yne]
relative activity on MAGL in the brain in vivo (MAGL [1]; oral, 1-40 mg•kg^–1, 4 h, vs JW651yne and MJN110yne): less active | dose producing strong inhibition of FAAH in brain (FAAH [7]): ≥ 10 mg•kg^–1 | change in inhibitory activity against FAAH on exchange of chloro for alkyne (FAAH [8]): slight increase | cross-reactivity with FAAH (FAAH [9]): some cross-reactivity | CES labeling in liver (carboxylesterases (CESs)): strongest CES labeling profile

O=C(ON1C(=O)CCC1=O)N1CCN(C(c2ccc(Cl)cc2)c2ccc(Cl)cc2)CC1 [MJN110]
relative MAGL inhibitory potency (MAGL [6]): highest | other off-targets observed ([2]; below 100 μM): LYPLA1/2 being the only other off-targets | relative ABHD6 inhibitory potency (ABHD6 [5]): highest

C#Cc1ccc(C(c2ccc(Cl)cc2)N2CCN(C(=O)ON3C(=O)CCC3=O)CC2)cc1 (stereo not shown) [MJN110yne]
probe concentration at which background proteome reactivity became apparent (mouse brain proteome [10]; CC-ABPP with Rh-N3, more dramatic at 100 μM): 10 µM | degree of background proteome reactivity (mouse brain proteome [10]; CC-ABPP, concentrations up to 100 μM): highest degree of background proteome reactivity | lowest dose substantially inhibiting MAGL in the brain (MAGL [1]; oral, 1-40 mg•kg^–1, 4 h): 5.0 mg•kg^–1 | inactivation of MAGL in liver (MAGL [11]): potent inactivation | lowest probe concentration detecting MAGL reactivity (MAGL [12]): 10 nM | only detectable off-target activity in brain in vivo (brain serine hydrolases): ABHD6 | broader background proteome labeling in vivo (mouse brain proteome [13]): did not reveal broader background proteome labeling

Source: publication PMC3806897 (ACS chemical biology, 2013)
